Assay results as given in ChEMBL document CHEMBL5390247, “Aryl azoles based scaffolds for disrupting tumor microenvironment” (Bioorg Med Chem, 2023).
Calls of active or inactive are those of the source. No cut-off for these calls is given here.

Columns and labels:
[1] = Toxicity against interferon gamma-stimulated human THP-1 monocyte cells co-cultured with human HT-29 cells assessed as reduction in cell viability at 100 uM incubated for 48 hrs by flow cytometry analysis; type: cell-based; settings: thp-1, 48 h
Method in brief: (§1)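 HT-29 cells at 10^5/well seeded and grown 24 h. Medium then replaced with medium containing IFN-γ (10 ng/ml), 5 × 10^5 THP-1 cells/well and compound at 100 µM; DMSO used as control. After 48 h, THP-1 cells collected from supernatant and cancer cells by trypsinisation. Both fixed in 4% paraformaldehyde and counted by flow cytometry relative to control.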

HT-29 [2] = assay: Antiproliferative activity against human HT-29 cells assessed as reduction in cell viability incubated for 48 hrs by MTT assay; type: functional, cell-based; settings: HT-29, 48 h
Method in brief: (§2)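 MTT dye-reduction assay. Cells at 5 × 10^3/well in DMEM with 10% FBS, treated with serial dilutions of compound (DMSO stocks) for 2 days at 37 °C, 5% CO2. MTT added for a further 3 h, formazan dissolved in DMSO, absorbance read at 550 nm. Viability expressed as % of untreated cells; IC50 determined graphically from three independent experiments.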

A549 = assay: Antiproliferative activity against human A549 cells assessed as reduction in cell viability incubated for 48 hrs by MTT assay; type: functional, cell-based; settings: A549, 48 h; method in brief: as §2
MCF7 = assay: Antiproliferative activity against human MCF7 cells assessed as reduction in cell viability incubated for 48 hrs by MTT assay; type: functional, cell-based; settings: MCF7, 48 h; method in brief: as §2
[3] = Cytotoxicity against HEK293 cells assessed as reduction in cell viability incubated for 48 hrs by MTT assay; type: toxicity, cell-based; settings: human; method in brief: as §2
HT-29 [4] = assay: Antiproliferative activity against human HT-29 cells assessed as relative PD-L1 protein expression in membrane at 100 uM incubated for 48 hrs by flow cytometry analysis relative to control; type: functional
HT-29 [5] = assay: Antiproliferative activity against human HT-29 cells assessed as relative PD-L1 protein expression in whole cell at 100 uM incubated for 48 hrs by flow cytometry analysis relative to control; type: functional
HT-29 [6] = assay: Antiproliferative activity against human HT-29 cells assessed as relative c-Myc protein expression at 100 uM incubated for 48 hrs by flow cytometry analysis relative to control; type: functional
HT-29 [7] = assay: Antiproliferative activity against human HT-29 cells assessed as relative VEGFR-2 protein expression in membrane at 100 uM incubated for 48 hrs by flow cytometry analysis relative to control; type: functional
HT-29 [8] = assay: Antiproliferative activity against human HT-29 cells assessed as relative VEGFR-2 protein expression in whole cell at 100 uM incubated for 48 hrs by flow cytometry analysis relative to control; type: functional
HT-29 [9] = assay: Immunomodulatory activity in human HT-29 cells co-cultured with interferon gamma-stimulated THP-1 cells assessed as cell viability at 100 uM incubated for 48 hrs by flow cytometry analysis relative to control; type: functional; settings: read-out: Activity; method in brief: as §1
HT-29 [10] = assay: Immunomodulatory activity in human HT-29 cells co-cultured with interferon gamma-stimulated THP-1 cells assessed as relative CD-47 protein expression in membrane at 100 uM incubated for 48 hrs by flow cytometry analysis relative to control; type: functional
HT-29 [11] = assay: Immunomodulatory activity in human HT-29 cells co-cultured with interferon gamma-stimulated THP-1 cells assessed as relative PD-L1 protein expression in membrane at 100 uM incubated for 48 hrs by flow cytometry analysis relative to control; type: functional
HT-29 [12] = assay: Immunomodulatory activity in human HT-29 cells co-cultured with interferon gamma-stimulated THP-1 cells assessed as reduction in number of cells at 100 uM incubated for 48 hrs; type: functional, cell-based; method in brief: as §1
HT-29 [13] = assay: Immunomodulatory activity in human HT-29 cells co-cultured with interferon gamma-stimulated THP-1 cells assessed as induction of morphological changes by measuring cell shrinkage at 100 uM incubated for 48 hrs; type: functional, cell-based
Method in brief: (§3)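 HT-29 cells co-cultured with IFN-γ-stimulated THP-1 cells and treated 48 h with compounds at 100 µM, with DMSO as control. Cell shrinkage and rounded morphology assessed by microscopy images.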

HT-29 [14] = assay: Immunomodulatory activity in human HT-29 cells co-cultured with interferon gamma-stimulated THP-1 cells assessed as induction of morphological changes by measuring rounded cell morphology at 100 uM incubated for 48 hrs; type: functional, cell-based; method in brief: as §3
HT-29 [15] = assay: Immunomodulatory activity in human HT-29 cells co-cultured with interferon gamma-stimulated THP-1 cells assessed as inhibition of CD-47 protein expression at 100 uM incubated for 48 hrs by flow cytometry analysis relative to control; type: functional
HT-29 [16] = assay: Antiproliferative activity against human HT-29 cells assessed as reduction in IL-6 secretion at 100 uM incubated for 48 hrs by ELISA assay; type: functional, cell-based
Method in brief: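 HT-29 monocultures at 10^5 cells/well treated 48 h with compound at 100 µM in 500 µL growth medium. Media collected and secreted IL-6 measured with a human IL-6 ELISA kit.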

HT-29 [17] = assay: Immunomodulatory activity in human HT-29 cells co-cultured with interferon gamma-stimulated THP-1 cells assessed as inhibition of cell growth at 100 uM incubated for 48 hrs by flow cytometry analysis relative to control; type: functional; method in brief: as §1
HT-29 [18] = assay: Immunomodulatory activity in human HT-29 cells co-cultured with interferon gamma-stimulated THP-1 cells assessed as IL-6 level at 100 uM incubated for 48 hrs by ELISA analysis (reference value: 192 +/- 16 pg/ml); type: functional
Method in brief: (§4)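 HT-29 cells co-cultured with IFN-γ (10 ng/ml)-stimulated THP-1 cells and treated 48 h with compound at 100 µM. Culture media collected and IL-6 measured by human IL-6 ELISA, in pg/mL and as % of control. Mean of three experiments.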

HT-29 [19] = assay: Immunomodulatory activity in human HT-29 cells co-cultured with interferon gamma-stimulated THP-1 cells assessed as relative IL-6 level at 100 uM incubated for 48 hrs by ELISA analysis relative to control; type: functional; method in brief: as §4
HMEC-1 [20] = assay: Antiangiogenic activity in HMEC-1 cells assessed as inhibition of endothelial microtubes formation at 100 uM incubated for 24 hrs by matrigel based imaging analysis; type: functional, cell-based; settings: Homo sapiens
Method in brief: (§5)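 HMEC-1 cells at 2 × 10^4 cells/well seeded on Matrigel (10 mg/mL, gelled 30 min at 37 °C) in EGM-2MV medium with SingleQuots, allowed to attach 30 min at 37 °C. Compounds then added in medium; after 24 h at 37 °C, microtube formation/destruction evaluated from pictures.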

HMEC-1 [21] = assay: Antiangiogenic activity in HMEC-1 cells assessed as inhibition of endothelial microtubes formation at <75 uM incubated for 24 hrs by matrigel based imaging analysis; type: functional, cell-based; settings: Homo sapiens; method in brief: as §5
HEK293 [22] = assay: Anti-vasculogenic activity against HEK293 cells assessed as disruption of tube-like structures at 100 uM incubated for 24 hrs by Matrigel based imaging analysis; type: functional, cell-based; settings: Homo sapiens
Method in brief: (§6)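 HEK-293 cells seeded at 5 × 10^4 cells/well on Matrigel (pre-incubated with medium 24 h at 37 °C), grown 24 h at 37 °C until tube-like structures form; compounds then added in medium and incubated a further 24 h at 37 °C. Disruption of preformed tube-like structures assessed by imaging.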

HEK293 [23] = assay: Anti-vasculogenic activity against HEK293 cells assessed as disruption of tube-like structures at <75 uM incubated for 24 hrs by Matrigel based imaging analysis; type: functional, cell-based; settings: Homo sapiens; method in brief: as §6

Row | SMILES | Activity [1] | IC50 (HT-29 [2]) | IC50 (A549) | IC50 (MCF7) | IC50 at 48 h [3] | Activity (HT-29 [4]) | Activity (HT-29 [5]) | Activity (HT-29 [6]) | Activity (HT-29 [7]) | Activity (HT-29 [8]) | viability at 100 µM (HT-29 [9]) | Activity (HT-29 [10]) | Activity (HT-29 [11]) | Activity (HT-29 [12]) | Activity (HT-29 [13]) | Activity (HT-29 [14]) | inhibition at 100 µM (HT-29 [15]) | inhibition at 100 µM (HT-29 [17]) | further results
1 | O=[N+]([O-])c1cccc(-c2nnn(Cc3ccccc3Cl)n2)c1 | Non-Toxic | 81 µM | > 100 µM | > 100 µM | > 100 µM | 98% | 89% | 86% | 97% | 53% | 44% | 87% | 108% | – | – | – | – | – | –
2 | COc1ccc(Cn2nnc(-c3cccc(N)c3)n2)cc1 | Non-Toxic | – | – | – | – | >100% | 99% | 75% | >100% | 75% | 45% | 58% | 100% | Active | Active | Active | > 30% | – | –
3 | Nc1cccc(-c2cn(Cc3ccc(Cl)cc3)nn2)c1 | Non-Toxic | – | – | – | – | – | – | – | – | – | 5% | 91% | 140% | Active | Active | Active | – | > 90% | Activity (HT-29 [16]): inactive; Activity (HT-29 [18]): 189 pg/mL; Activity (HT-29 [19]): 98%; Activity (HMEC-1 [20]): Active; Activity (HMEC-1 [21]): inactive; Activity (HEK293 [22]): Active; Activity (HEK293 [23]): inactive
4 | Nc1cccc(-c2cn(Cc3ccc(Br)cc3)nn2)c1 | Non-Toxic | – | – | – | – | – | – | – | – | – | 8% | 92% | 154% | Active | Active | Active | – | > 90% | Activity (HT-29 [16]): inactive; Activity (HT-29 [18]): 183 pg/mL; Activity (HT-29 [19]): 95%; Activity (HMEC-1 [20]): Active; Activity (HMEC-1 [21]): inactive; Activity (HEK293 [22]): Active; Activity (HEK293 [23]): inactive
5 | O=[N+]([O-])c1cccc(-c2nnn(Cc3ccc(Br)cc3)n2)c1 | Non-Toxic | > 100 µM | 39 µM | > 100 µM | > 100 µM | >100% | 93% | 72% | 96% | 71% | 52% | 87% | 93% | – | – | – | – | – | –
6 | Cc1cccc(Cn2nnc(-c3cccc(N)c3)n2)c1 | Non-Toxic | – | – | – | – | >100% | 81% | >100% | >100% | >100% | 15% | 69% | 99% | – | – | – | > 30% | > 70% | –
7 | Cc1ccc(Cn2nnc(-c3cccc(N)c3)n2)cc1 | Non-Toxic | – | – | – | – | – | – | – | – | – | 28% | 67% | 90% | – | – | – | > 30% | > 70% | –
8 | O=[N+]([O-])c1cccc(-c2nnn(Cc3ccc(Cl)cc3)n2)c1 | Non-Toxic | > 100 µM | > 100 µM | 84 µM | > 100 µM | 93% | 87% | 90% | 95% | 45% | 93% | 88% | 93% | – | – | – | – | – | –
9 | COc1cccc(Cn2nnc(-c3cccc([N+](=O)[O-])c3)n2)c1 | Non-Toxic | – | – | – | – | 83% | >100% | 75% | >100% | 42% | 40% | 77% | 88% | Active | Active | Active | – | – | –
